bCat KO growth: primary screen for growth suppressors in beta-catenin knockout HCT116 cells (colon tumor, human). 1.5% of 140,000 active. viability, % at 10 µM. HCT116 beta-catenin knockout viability, CellTiter-Glo, 60 h; stronger effect = lower value;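 active = viability at or under a set limit, the compound median less 4 SD, cut at about 6% in these data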;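 note: 0% = Hyamine 1622 control at 20 µM and 100% = untreated cell control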
PMI act satM6P: human PMI activators, high substrate, primary screen, biochemical, fluorescence intensity, near-saturating mannose 6-phosphate | activation factor at 20 µM | coupled PMI enzyme assay, resazurin fluorescence, 20 min; stronger effect = higher value; 1 = untreated enzyme, 0 = substrate-free blank | Mannose-6-phosphate isomerase (Homo sapiens), P34949 | 0.34% of 190,000 active | AID 1216, 2008;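 active = activation factor of 2 or more at 20 µM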
Target sequence (P34949 whole entry, looked up): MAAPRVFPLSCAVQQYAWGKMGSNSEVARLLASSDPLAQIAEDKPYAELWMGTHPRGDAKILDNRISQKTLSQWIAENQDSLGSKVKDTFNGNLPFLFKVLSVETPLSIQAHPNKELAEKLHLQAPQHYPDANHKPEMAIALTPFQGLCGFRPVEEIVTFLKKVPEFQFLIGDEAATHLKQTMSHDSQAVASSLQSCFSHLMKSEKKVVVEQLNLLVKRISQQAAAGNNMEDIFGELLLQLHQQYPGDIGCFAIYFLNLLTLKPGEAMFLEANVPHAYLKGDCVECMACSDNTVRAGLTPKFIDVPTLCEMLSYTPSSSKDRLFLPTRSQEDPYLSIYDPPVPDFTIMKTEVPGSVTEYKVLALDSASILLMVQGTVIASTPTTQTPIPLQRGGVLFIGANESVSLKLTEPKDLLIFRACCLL
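Test system: human phosphomannose isomerase with PGI, G6PDH, diaphorase coupling enzymes; amount: 15 ng/mL PMI; incubation: enzyme reaction with compound 20 min at room temperature; technique: resorufin fluorescence (Ex 544/Em 590 nm) from resazurin via diaphorase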
HCT116 PTEN-null: growth suppression of PTEN-null HCT116, primary screen, cell-based, CellTiter-Glo; 1.2% of 140,000 active; AID 827, 2007; viability, % at 10 µM; HCT116 PTEN-null viability, 60 h; stronger effect = lower value;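 active = viability at or below a set limit, 4 SD under the median of all tested compounds, cut at about 3.7% in these data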;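 note: PTEN knockout HCT116 line with beta catenin targeted HCT116 as companion control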
PMI act: activators of human PMI, primary screen, biochemical, fluorescence intensity, near-Km mannose 6-phosphate | activation factor at 20 µM | 0.005% of 190,000 active | purified human PMI, coupled resazurin fluorescence, 20 min; stronger effect = higher value; 1 = vehicle control, 0 substrate-free wells;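 active = activation factor of 2 or more at 20 µM, relative to plate controls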
L major viab: Leishmania major promastigote growth inhibition, primary screen | Leishmania major promastigotes, resazurin fluorescence viability | 9% of 200,000 active | inhibition, % at 10 µM; in the data active = inhibition above about 50%;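 note: promastigotes grown with compound for 44 hours at 28 °C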
* = called active by the depositor; . = not tested or not shown. Compounds with a hit are over-represented: about 9.6% of the library has one in this group of screens.

SMILES	bCat KO growth	PMI act satM6P	HCT116 PTEN-null	PMI act	L major viab
CCCCN(NC(C)=O)c1nc(Cl)nc(NC(C)C)n1	97	1	101	1	-2
O=C(NC1CC1)C1CCN(C2CCN(C(=O)/C=C/c3cccc(F)c3F)CC2)CC1	.	1	.	1	82*
CCOC(=O)C1(CC2CC2)CCN(Cc2ccc(C(=O)OC)cc2)CC1	.	.	.	.	92*
O=c1cc(-c2cccc([N+](=O)[O-])c2)[nH][nH]1	101	0.8	105	0.9	58*
CCOC(=O)Cc1csc(NC(=O)c2cc3c(s2)CCCC3)n1	30	0.9	45	1	91*
Cc1onc(-c2ccccc2)c1C(=O)Nc1sc2c(c1C(N)=O)CCC2	80	0.9	86	1	24
CC(C)c1ccc2c(c1)[C@H]1OCC[C@H]1[C@@H](c1cccs1)N2	17	0.8	18	0.9	1
Cc1ccc(CC(NC(=O)c2ccccc2)C(=O)NC(C)C(=O)O)cc1 (stereo not drawn)	92	1	76	1	84*
CC(=O)n1cc([C@H]2C=C(C(=O)Nc3ccccc3)O[C@@H](OCc3ccc(CO)cc3)C2)c2ccccc21	.	0.9	.	0.9	60*
CC(=O)Nc1ccc(S(=O)(=O)NC2(C(F)(F)F)N=C(c3ccccc3)NC2=O)cc1 (stereo not drawn)	108	0.9	105	0.9	-4
COc1cc(/C=C2/C(=O)c3cccc([N+](=O)[O-])c3C2=O)c(Br)cc1O	7	0.6	10	0.9	100*
Cc1cnc(NC(=O)C2(c3ccccc3)CC2)s1	.	1	.	1.1	4
O=C(NCCO[N+](=O)[O-])c1cccnc1	.	1.2	.	1.2	.
C=CCn1c(-c2ccc(OC)cc2)csc1=Nc1c(C)n(C)n(-c2ccccc2)c1=O	80	1	78	1	93*
Cc1oc(-c2cccs2)nc1CN1CC[C@@](O)(c2ccccc2)[C@H]2CCCC[C@@H]21	.	1	.	0.9	42
S=C(Nc1ccc(Br)cc1)NC1CCCCC1	56	1	53	1	16
CC(C(=O)N1CCOCCOCCOCCOCCOCC1)N1C(=O)c2ccccc2C1=O (stereo not drawn)	.	1.1	.	1.1	-6
CCOC(=O)C1=C(C)OC(N)=C(C#N)C1c1cccc(C)c1 (stereo not drawn)	.	0.8	.	0.8	-6
N#Cc1cc(O)c(-n2nnc3ccccc32)cc1C#N	.	0.9	.	1.1	-1
CCCCc1ccc(NC(=S)Nc2ccc(Cl)c(S(=O)(=O)N(C)C)c2)cc1	58	0.9	49	1	87*
COc1ccc(-c2nn(-c3ccccc3)cc2C(=O)N2CCOCC2)cc1	96	0.9	101	0.9	-4
Clc1cccc(C[n+]2cc(-c3ccccc3)n3c2CCC3)c1	69	1	70	0.9	99*
CC(=O)NC(CCS(C)(=O)=O)C(=O)Nc1ccc(Oc2ccccc2)cc1 (stereo not drawn)	99	1.1	108	1	-11
CCSc1nccc(-c2nn(-c3ccc(C)cc3)ccc2=O)n1	21	1	22	0.9	8
O=C(Nc1ccc(Cl)c(S(=O)(=O)N2CCOCC2)c1)c1ccccc1-c1ccc(C(F)(F)F)cc1	49	1.1	39	0.9	99*
SMILES	bCat KO growth	PMI act satM6P	HCT116 PTEN-null	PMI act	L major viab
CCc1ccc(OCC(=O)Nc2cccc3c2CCCC3)cc1	89	0.9	98	0.9	-6
S=c1cnc2ccccc2[nH]1	.	2.1*	.	1.5	7
COc1ccc2[nH]cc(CCn3ccc(=O)c(C)c3C)c2c1	.	1.1	.	1	-5
CCN(CC)S(=O)(=O)c1ccc(C(=O)NC(C)(C)C)cc1	.	1.1	.	1.2	8
CCN(CC)c1ccc(NC(=O)c2cnccn2)cc1S(=O)(=O)Nc1ccc(OC)cc1	42	0.9	41	0.9	64*
COc1cccc(NC(=O)CNC(=O)c2ccccc2)c1	87	0.9	94	0.9	-1
O=S(=O)(Cc1ccccc1)NCC1CCCN(Cc2ccc(F)c(F)c2)C1 (stereo not drawn)	.	0.9	.	1	90*
COC(=O)c1ccc(N(C(=O)CNC(=O)c2ccco2)C(C(=O)NC2CCCC2)c2ccco2)cc1 (stereo not drawn)	89	0.9	97	1	-7
CCNc1nc(-c2ccc(OC(F)F)cc2)c(C)s1	.	1	.	0.8	14
COc1ccc(NC(=O)/C(Cl)=C(/Cl)S(=O)Cc2ccc(Cl)cc2)cn1 (stereo not drawn)	.	1.1	.	1.1	100*
CCOC(=O)c1c(NC(=O)CSc2nncs2)sc(C)c1-c1ccccc1	66	1	65	1	75*
Cc1ccc(-c2noc(CSc3nnc(Cc4cccs4)n3-c3ccccc3)n2)cc1	74	0.7	80	0.8	8
Cc1nn(Cc2ccccc2)c(C)c1NC(=O)Cn1nc([N+](=O)[O-])c(Cl)c1C	97	1	91	1	13
Cc1ccc(N2CN(Cc3ccco3)CNC2=S)c(C)c1	101	1	98	1.1	49
Cc1ccccc1N(CC(=O)N/N=C/c1ccc(Cl)cc1)C(=O)c1ccccc1	64	0.8	42	0.8	68*
CCNC(=O)CSc1nc2ccccc2c(=O)n1-c1cc(OC)ccc1OC	94	1	94	1	-2
CN1CCN(CCCNC(=O)c2ccc3c(c2)N(Cc2ccccc2)CCS3)CC1	83	1.1	78	1	80*
COc1cccc(/C(O)=C/c2nc3ccc(C(=O)NCCc4ccc(Cl)cc4)cc3[nH]c2=O)c1	1.5*	1	1.2*	0.9	2
Cc1ccc2[nH]ccc(=O)c2c1	90	1	100	0.9	-2
O=C(N/N=C1/CC(c2ccccc2)Oc2ccccc21)C1CC1 (stereo not drawn)	36	0.9	30	1	44
CC1(C)Cc2cccc(OCC(=O)Nc3cc(C(F)(F)F)ccc3N3CCOCC3)c2O1	77	1	84	0.9	20
Cc1cc(C)c(CN2CCC(CO)(CCOc3ccccc3)CC2)cc1C	.	1	.	0.9	60*
COc1ccc(CCNC2CC(=O)N(C)C2=O)cc1OC (stereo not drawn)	96	1	99	1	-9
COc1ccc(C(=O)/C=C/c2ccccc2OC)c(OC(=O)c2ccc([N+](=O)[O-])cc2)c1	.	.	.	.	56*
CCC(CC)C(=O)c1c[nH]c(C(=O)NCc2ccncc2)c1	.	1	.	1	-2
COc1ccc(/C=N/Nc2nc(NCc3ccco3)nc(Nc3ccc(OC)cc3)n2)cc1	100	1	94	1	77*
CC(C)CCNc1nnnc2c1sc1nc(N3CCOCC3)c3c(c12)CC(C)(C)SC3	87	0.9	84	0.8	57*
Cc1cc(C(=O)CN2C(=O)NC(C)(c3cccc(Br)c3)C2=O)c(C)n1Cc1ccco1 (stereo not drawn)	1.8*	1	3.4*	1	34
CCN(CC)c1nc2c3c(nc4c(c3c1C#N)CC(=O)N4c1ccc(Cl)cc1)NC(C)=N2	87	0.7	98	0.7	56*

Compound activity (PubChem)
